# Runt-SMMHC FRET – inhibitors of RUNX1 Runt–CBFb-SMMHC binding, primary screen, biochemical, FRET, Cerulean-Runt, Venus-CBFb-SMMHC, uHTS | Cerulean-Runt/Venus-CBFb-SMMHC FRET ratio 530/480, 1 h | 220,000 tested, 0.74% active | AID 1434, 2008 | inhibition, % at 20 µM;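 active = mean inhibition across duplicate retests at 20 µM reaching about 50%, limit read from the data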;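 also: 0% = DMSO wells and 100% = wells with excess untagged CBFb-SMMHC; inhibitors lower the FRET ratio by blocking Runt binding to CBFb-SMMHC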
# Hck Nef HTS – inhibitors of Nef-activated human Hck kinase, primary screen, biochemical, Z-Lyte FRET, 384-well, Hck-YEEI; Tyrosine-protein kinase HCK (Homo sapiens), P08631; Recombinant Hck-YEEI plus Nef, Z-Lyte FRET kinase assay; inhibition, % at 20 µM; 220,000 tested, 0.68% active;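 active = Hck-Nef kinase inhibition above about 50%, limit read from the data; inactive = inhibition below that limit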;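 also: 0% = DMSO with Hck plus Nef and 100% = Hck alone without Nef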
# Target sequence (P08631 whole entry, looked up): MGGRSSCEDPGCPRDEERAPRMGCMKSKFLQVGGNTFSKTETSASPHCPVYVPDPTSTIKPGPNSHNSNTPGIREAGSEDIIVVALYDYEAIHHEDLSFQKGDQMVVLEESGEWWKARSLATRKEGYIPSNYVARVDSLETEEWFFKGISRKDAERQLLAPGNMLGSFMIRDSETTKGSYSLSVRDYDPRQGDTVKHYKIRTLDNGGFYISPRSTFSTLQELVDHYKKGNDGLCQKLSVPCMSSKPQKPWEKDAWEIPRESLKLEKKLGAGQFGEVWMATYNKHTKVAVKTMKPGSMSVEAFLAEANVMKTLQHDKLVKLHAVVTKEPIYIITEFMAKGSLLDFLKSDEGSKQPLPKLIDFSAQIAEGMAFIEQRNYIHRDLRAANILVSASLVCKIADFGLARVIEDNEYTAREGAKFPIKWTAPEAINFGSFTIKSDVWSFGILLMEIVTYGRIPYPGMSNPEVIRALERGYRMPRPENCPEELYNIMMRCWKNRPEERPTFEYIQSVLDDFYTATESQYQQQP
# RanGTP-Impb inh – inhibitors of RanGTP-importin-beta interaction, primary screen, biochemical, FRET, CFP-Ran, YFP-importin-beta, homogeneous | cell-free CFP-Ran/YFP-importin-beta FRET ratio | AID 2216, 2009 | inhibition, % (no concentration beside the values) | Ran GTPase (GTP-bound) - importin-beta complex | 300,000 tested, 1.1% active;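 active = more than half of the replicate wells show a fall in the fluorescence ratio signal beyond about 16%, limit read from the data, passing the limit was not always enough; inconclusive = exactly half of the replicate wells pass the set limit; inactive = fewer than half of replicates pass the limit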;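 also: 0% = DMSO wells and 100% = Ran loaded with GDP instead of GTP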
# Tb hexokinase – Trypanosoma brucei hexokinase 1 inhibitors, primary screen, biochemical, G6PDH-coupled NADH absorbance, MLSCN library; recombinant TbHK1, G6PDH-coupled NADH A340; hexokinase 1 [Trypanosoma brucei]; 220,000 tested, 0.11% active; AID 1430, 2008; inhibition, % at 10 µM;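 active = inhibition of 50% or more in the single-dose primary screen; inactive = inhibition below 50%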
# p97 ATPase inh – inhibitors of human p97 ATPase, primary screen, biochemical. recombinant p97 ATPase, Kinase-Glo ATP luminescence, 3 h. Transitional endoplasmic reticulum ATPase (Homo sapiens), P55072. AID 1481, 2009. 220,000 tested, 0.42% active. inhibition, % at 8 µM; in the data active = inhibition above about 15%;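 also: 0% = DMSO vehicle and 100% = wells lacking enzyme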
# Runt-CBFb FRET – inhibitors of RUNX1 Runt–CBFb binding, primary screen, biochemical, FRET, Cerulean-Runt, Venus-CBFb, uHTS; Runt-related transcription factor 1 (Homo sapiens) + Core-binding factor subunit beta …; Cerulean-Runt/Venus-CBFb FRET ratio 530/480, 1 h; inhibition, % at 20 µM; 220,000 tested, 0.46% active;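 active = inhibition over about 50% at 20 µM in the single-dose screen, limit read from the data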;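 also: 0% = DMSO wells and 100% = excess unlabeled CBFb competitor control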
#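 test system = Cerulean-Runt domain fusion protein, energy donor | probe or stimulus = Venus-CBFb binding partner, 100 nM | incubation = two 1 h room-temperature incubations shielded from light | detection = fluorescence energy transfer, 422 nm excitation, 530/480 nm emission | measure = loss of energy transfer signal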
# Active calls of the source: *; ? = inconclusive; / = no result shown. The list is not random: actives were taken first. Their share in the collection is about 2.1%.
SMILES,Runt-SMMHC FRET,Hck Nef HTS,RanGTP-Impb inh,Tb hexokinase,p97 ATPase inh,Runt-CBFb FRET
COC(=O)c1ccc2nc(NC(=O)C3CCCCC3)sc2c1,-1,21,-3,0,6,-3
Cc1cc(N=Cc2c(O)n(-c3ccc4c(c3)OCO4)c(=O)c3ccccc23)ccn1,9,-2,-1,-10,1,10
Cc1nnc(NC(=O)c2c(-c3ccccc3)noc2C)s1,-4,2,2,3,3,0
CC(Oc1ccc(Br)cc1)C(=O)Nc1ccc(S(=O)(=O)N(C)C2CCN(C)CC2)cc1 (configuration not stated),/,/,1,/,/,/
O=C(O)CC1NC(=O)N(c2ccccc2)C1=O (configuration not stated),-6,-10,45*,-1,-2,-3
CC(C)(C)C(=O)N1CCN(c2ncnc3scc(-c4ccccc4)c23)CC1,/,/,0,/,/,/
CN1/C(=C/C=C(/C#N)C(N)=O)C(C)(C)c2ccccc21,-14,2,115*,2,1,61*
COc1ccccc1C(=O)N1CCN(c2cccc(Cl)c2)CC1,-4,6,4,-1,1,/
CCCCC1C(C#N)=C(C)NC2=C1C(=O)CC(C)(C)C2 (configuration not stated),69*,25,9,-11,3,32
Cc1[nH]c2ccccc2c1/C=C/c1nc2ccccc2c(=O)[nH]1,39,23,34*,3,6,18
O=c1oc2c(CN3CCN(CCO)CC3)c(O)ccc2cc1-c1ccccn1,80*,-18,156*,-23,6,11
Cc1csc(NC(=O)c2cc(=O)[nH]c3ccc(S(=O)(=O)N4CCOCC4)cc23)n1,118*,26,5,-11,6,80*
CCn1nc(NC(=O)c2ccncc2)c2cc3ccc(C)cc3nc21,8,4,24*,-11,4,8
O=C(O)c1cccc(S(=O)(=O)Nc2ccc3[nH]c(=O)[nH]c3c2)c1,-16,28,16*,-5,4,-2
COc1cc(NC(=O)Cn2cnc(S(=O)(=O)N3CCC(C)CC3)c2)cc(OC)c1OC,/,/,0,/,/,/
CCOC(=O)/C(O)=C(\C#N)c1nc2ccccc2[nH]1,74*,-10,5,-22,8,33
CC(=O)c1ccc(S(=O)(=O)N(C)C(C)CCc2ccco2)cc1 (configuration not stated),/,/,2,/,/,/
COc1ccc(N=c2oc3cc(O)ccc3cc2C(=O)NCC2CCCO2)c(OC)c1 (configuration not stated),41,22,176*,-6,2,11
Cc1cccc(-n2c(N)c(C(=O)NCCN3CCOCC3)c3nc4ccccc4nc32)c1,61*,27,85*,-21,4,79*
COCCNC(=O)Nc1ccc2nc(-c3cccs3)c(-c3cccs3)nc2c1,81*,2,120*,2,2,15
Clc1ccc(-c2ccnc(-n3cccc3)n2)s1,68*,5,2,-5,3,13
Cc1cc(C)c2c(=O)n(CC(=O)Nc3cccc(F)c3)sc2n1,65*,-145,0,21,2,-8
C=CCn1c(Sc2nnc(C)s2)nc2c1c(=O)[nH]c(=O)n2C,3,2,5,5,1,-2
CNC(=O)c1c(NC(=O)c2cc(-c3cc(C)c(C)cc3O)n[nH]2)sc2c1CCCC2,-26,41,1,-17,6,-14
CSc1nc(-c2ccc(Cl)cc2)c(C#N)c(=O)n1C,0,18,0,-3,4,4
SMILES,Runt-SMMHC FRET,Hck Nef HTS,RanGTP-Impb inh,Tb hexokinase,p97 ATPase inh,Runt-CBFb FRET
OC1CCCN(Cc2ccc3ccc4cccc5ccc2c3c45)C1 (configuration not stated),9,3,41*,-39,-2,/
COc1ccccc1CNS(=O)(=O)c1c(C)[nH]c(C)c1C(=O)N1CCCC1,/,/,4,/,/,/
CC(C)NCC(=O)Nc1c2c(nc3ccccc13)CCC2,-4,4,-1,-6,-2,-4
COC(=O)C1CCN(c2cc(=O)n(Cc3ccc(F)cc3)c(=O)[nH]2)CC1,-3,-2,59*,-1,1,-1
CCCCn1c(CCC(=O)O)ccc1-c1cccs1,32,21,9,29,2,17
CC(C(=O)Nc1nccs1)N1C(=O)c2ccccc2S1(=O)=O (configuration not stated),/,/,-1,/,/,/
CC(=O)Nc1sc2c(c1C(N)=O)CCN(Cc1ccccc1)C2,130*,5,162*,-11,-4,9
CCOC(=O)c1c[nH]c2nc(C)ccc2c1=O,30,10,24*,-5,-1,7
CCOC(=O)c1cc(C(=O)OCC)c2cccc(C)n2c1=O,60,33,36*,-28,0,19
CCN1CCN(c2nc3ccccc3nc2C(C#N)S(=O)(=O)c2ccc(C)c(C)c2)CC1 (configuration not stated),23,-3,75*,-13,2,2
CN(C)S(=O)(=O)c1ccc2[nH]cc(/C=C/c3nc4ccccc4c(=O)n3-c3ccccc3)c2c1,-35,1,29*,-6,-1,-46
CCC(=O)N1c2ccc(S(=O)(=O)N3CCN(c4cc(C)ccc4C)CC3)cc2CC1C (configuration not stated),/,/,1,/,/,/
O=C1CCCN1c1ccc(C(=O)N(Cc2nnc(-c3ccc(Cl)cc3)o2)C2CC2)cc1,/,/,3,/,/,/
Cc1cccc(C(=O)Nc2sc(C(=O)N3CCCC3)c(C)c2C#N)c1,2,2,5,-33,-5,4
CN(/N=C/c1cc(Cl)cc(Cl)c1O)C(=S)NC(C)(C)C,90*,-92,5,-24,0,36
CCOc1ccc2nc(NCCCNS(=O)(=O)c3ccc(C)cc3)c(C#N)cc2c1,102*,-8,129*,5,3,6
COc1ccccc1C(=O)NCC(=O)N/N=C/c1ccc2c(c1)OCO2,/,/,0,/,/,/

# Screening data (PubChem)
